Test results: ChEMBL document CHEMBL1649446, “Comparative antipneumococcal activities of sulopenem and other drugs” (2009)

Tests used:
Type in all cases: functional
Streptococcus pneumoniae [1] = test: Antimicrobial activity against Streptococcus pneumoniae isolate 1394 by agar dilution method
Streptococcus pneumoniae [2] = test: Antimicrobial activity against Streptococcus pneumoniae isolate 1397 by agar dilution method
How it was run: (§1)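 Agar dilution MIC on Mueller-Hinton agar with 5% sheep blood, inocula 10^4 CFU/spot; amoxicillin-clavulanate combined 1:2; S. pneumoniae ATCC 49619 quality control each run.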

Streptococcus pneumoniae [3] = test: Antimicrobial activity against Streptococcus pneumoniae isolate 1424 by agar dilution method; how it was run: as §1
Streptococcus pneumoniae [4] = test: Antimicrobial activity against Streptococcus pneumoniae isolate 1564 by agar dilution method
Streptococcus pneumoniae [5] = test: Antimicrobial activity against Streptococcus pneumoniae isolate 2617 by agar dilution method; how it was run: as §1
Streptococcus pneumoniae [6] = test: Antimicrobial activity against Streptococcus pneumoniae isolate 2686 by agar dilution method; how it was run: as §1
Streptococcus pneumoniae [7] = test: Antimicrobial activity against Streptococcus pneumoniae isolate 2688 by agar dilution method; how it was run: as §1
Streptococcus pneumoniae [8] = test: Antimicrobial activity against Streptococcus pneumoniae isolate 2874 by agar dilution method; how it was run: as §1
Streptococcus pneumoniae [9] = test: Antimicrobial activity against Streptococcus pneumoniae isolate 2880 by agar dilution method; how it was run: as §1
Streptococcus pneumoniae [10] = test: Antimicrobial activity against Streptococcus pneumoniae isolate 3260 by agar dilution method
Streptococcus pneumoniae [11] = test: Antimicrobial activity against Streptococcus pneumoniae isolate 3263 by agar dilution method
Streptococcus pneumoniae [12] = test: Antimicrobial activity against Streptococcus pneumoniae isolate 3275 by agar dilution method; how it was run: as §1
Streptococcus pneumoniae [13] = test: Antimicrobial activity against Streptococcus pneumoniae isolate 3282 by agar dilution method
Streptococcus pneumoniae [14] = test: Antimicrobial activity against Streptococcus pneumoniae isolate 3346 by agar dilution method
Streptococcus pneumoniae [15] = test: Antimicrobial activity against Streptococcus pneumoniae isolate 3374 by agar dilution method; how it was run: as §1
Streptococcus pneumoniae [16] = test: Antimicrobial activity against Streptococcus pneumoniae isolate 3412 by agar dilution method; how it was run: as §1
Streptococcus pneumoniae [17] = test: Antimicrobial activity against Streptococcus pneumoniae isolate 3455 by agar dilution method
Streptococcus pneumoniae [18] = test: Antimicrobial activity against Streptococcus pneumoniae isolate 3458 by agar dilution method
Streptococcus pneumoniae [19] = test: Antimicrobial activity against Streptococcus pneumoniae isolate 3481 by agar dilution method; how it was run: as §1
Streptococcus pneumoniae [20] = test: Antimicrobial activity against Streptococcus pneumoniae isolate 3587 by agar dilution method
Streptococcus pneumoniae [21] = test: Antimicrobial activity against Streptococcus pneumoniae isolate 3681 by agar dilution method; how it was run: as §1
Streptococcus pneumoniae [22] = test: Antimicrobial activity against Streptococcus pneumoniae isolate 3791 by agar dilution method; how it was run: as §1
Streptococcus pneumoniae [23] = test: Antimicrobial activity against Streptococcus pneumoniae isolate 4747 by agar dilution method; how it was run: as §1
Streptococcus pneumoniae [24] = test: Antimicrobial activity against Streptococcus pneumoniae isolate 4755 by agar dilution method; how it was run: as §1
Streptococcus pneumoniae [25] = test: Antimicrobial activity against Streptococcus pneumoniae 1 by time-kill analysis in presence of beta-lactamase inhibitor clavulanic acid
Streptococcus pneumoniae [26] = test: Antimicrobial activity against Streptococcus pneumoniae 2 by time-kill analysis in presence of beta-lactamase inhibitor clavulanic acid
Streptococcus pneumoniae [27] = test: Antimicrobial activity against Streptococcus pneumoniae 3 by time-kill analysis in presence of beta-lactamase inhibitor clavulanic acid
Streptococcus pneumoniae [28] = test: Antimicrobial activity against Streptococcus pneumoniae 4 by time-kill analysis in presence of beta-lactamase inhibitor clavulanic acid
Streptococcus pneumoniae [29] = test: Antimicrobial activity against Streptococcus pneumoniae 5 by time-kill analysis in presence of beta-lactamase inhibitor clavulanic acid
Streptococcus pneumoniae [30] = test: Antimicrobial activity against Streptococcus pneumoniae 6 by time-kill analysis in presence of beta-lactamase inhibitor clavulanic acid
Streptococcus pneumoniae [31] = test: Antimicrobial activity against Streptococcus pneumoniae 7 by time-kill analysis in presence of beta-lactamase inhibitor clavulanic acid
Streptococcus pneumoniae [32] = test: Antimicrobial activity against Streptococcus pneumoniae 8 by time-kill analysis in presence of beta-lactamase inhibitor clavulanic acid
Streptococcus pneumoniae [33] = test: Antimicrobial activity against Streptococcus pneumoniae 9 by time-kill analysis in presence of beta-lactamase inhibitor clavulanic acid
Streptococcus pneumoniae [34] = test: Antimicrobial activity against Streptococcus pneumoniae 10 by time-kill analysis in presence of beta-lactamase inhibitor clavulanic acid
Streptococcus pneumoniae [35] = test: Antimicrobial activity against Streptococcus pneumoniae 11 by time-kill analysis in presence of beta-lactamase inhibitor clavulanic acid
Streptococcus pneumoniae [36] = test: Antimicrobial activity against Streptococcus pneumoniae 12 by time-kill analysis in presence of beta-lactamase inhibitor clavulanic acid

Measured: MIC

CC1(C)S[C@@H]2[C@H](NC(=O)[C@H](N)c3ccc(O)cc3)C(=O)N2[C@H]1C(=O)O [AMOXICILLIN]
4 µg/mL: Streptococcus pneumoniae [2] | Streptococcus pneumoniae [4] | Streptococcus pneumoniae [13] | Streptococcus pneumoniae [16] | Streptococcus pneumoniae [24]
0.125 µg/mL: Streptococcus pneumoniae [9]
2 µg/mL: Streptococcus pneumoniae [11] | Streptococcus pneumoniae [21] | Streptococcus pneumoniae [22] | Streptococcus pneumoniae [28] | Streptococcus pneumoniae [31] | Streptococcus pneumoniae [32] | Streptococcus pneumoniae [35]
0.25 µg/mL: Streptococcus pneumoniae [30] | Streptococcus pneumoniae [33]
1 µg/mL: Streptococcus pneumoniae [5] | Streptococcus pneumoniae [12] | Streptococcus pneumoniae [15] | Streptococcus pneumoniae [20] | Streptococcus pneumoniae [36]
0.06 µg/mL: Streptococcus pneumoniae [34]
0.03 µg/mL: Streptococcus pneumoniae [25] | Streptococcus pneumoniae [26]
0.5 µg/mL: Streptococcus pneumoniae [8] | Streptococcus pneumoniae [27]
16 µg/mL: Streptococcus pneumoniae [7]
8 µg/mL: all other assays above
